Source: ChEMBL document CHEMBL3045815, “The cruciferous phytoalexins rapalexin A, brussalexin A and erucalexin: chemistry and metabolism in Leptosphaeria maculans” (Bioorg Med Chem, 2012)

What was measured:
[1] = Half life in water; type: physicochemical
[2] = Half life in potato dextrose agar medium; type: physicochemical
Plenodomus lingam [3] = assay: Antifungal activity against Leptosphaeria maculans assessed as mycelial radial growth inhibition on potato dextrose agar at 0.10 mM relative to control; type: functional
Procedure, shortened: (§1)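 Mycelial radial growth on PDA. L. maculans isolates BJ-125 or UAMH-9410 were grown on V8 agar for 14 days at 23 °C under constant light. Wells with PDA containing test compound (0.50, 0.20 or 0.10 mM) or control, each with 1% CH3CN, were inoculated centrally with inverted 4 mm plugs from 7-day-old V8 plates. Growth after 5 days under constant light gave % inhibition = 100 − (amended/control growth × 100); ± SD.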

Plenodomus lingam [4] = assay: Antifungal activity against Leptosphaeria maculans assessed as mycelial radial growth inhibition on potato dextrose agar at 0.20 mM relative to control; type: functional; procedure, shortened: as §1
Plenodomus lingam [5] = assay: Antifungal activity against Leptosphaeria maculans assessed as mycelial radial growth inhibition on potato dextrose agar at 0.50 mM relative to control; type: functional; procedure, shortened: as §1
[6] = Half life in Leptosphaeria maculans; type: ADME, organism-based; conditions: plenodomus lingam
Procedure, shortened: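 Minimal medium inoculated with L. maculans BJ-125 spores was shaken at 120 rpm and 23 °C under constant light. After 2 days, compound was added in CH3CN (0.10 mM final); uninoculated medium served as control. Samples were taken immediately and at intervals up to 72–96 h, then frozen or extracted with EtOAc. Extracts were concentrated, taken up in CH3CN and analysed by HPLC.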

| Structure (SMILES) | half-life [1] | half-life [2] | half-life [6] | inhibition at 100 µM (Plenodomus lingam [3]) | inhibition at 200 µM (Plenodomus lingam [4]) | inhibition at 500 µM (Plenodomus lingam [5]) |
| --- | --- | --- | --- | --- | --- | --- |
| CNC(=S)SCc1c[nH]c2ccccc12 | 20 h | 24 h |  | 17% | 35% | 61% |
| CON1c2ccccc2C(O)C12CN=C(SC)S2 (mixture of isomers) [DIHYDROERUCALEXIN] |  |  |  | 7% | 13% | 23% |
| COc1cccc2[nH]cc(N=C=S)c12 [RAPALEXIN A] |  |  |  | 21% | 53% | 100% |

Now from value to compound, other results behind:

| half-life [1] | half-life [2] | half-life [6] | Structure (SMILES) | inhibition at 100 µM (Plenodomus lingam [3]) | inhibition at 200 µM (Plenodomus lingam [4]) | inhibition at 500 µM (Plenodomus lingam [5]) |
| --- | --- | --- | --- | --- | --- | --- |
|  |  | < 6 h | CON1c2ccccc2C(=O)C12CN=C(SC)S2 (racemic) [RAC-ERUCALEXIN] | 6% | 17% | 40% |
| 48 h | 15 h |  | C=CCNC(=O)SCc1c[nH]c2ccccc12 [BRUSSALEXIN A] | 7% | 25% | 43% |
| > 72 h |  |  | OCc1c[nH]c2ccccc12 [INDOLE-3-CARBINOL] | 19% | 27% | 52% |
